The source made the active and inactive calls. The calls are words filed in the database; no cut-off is given here.
What was measured:
[1] = Stability in human serum at 200 uM incubated for 24 hrs by HPLC-MS analysis; assay type: ADME, cell-free
In short: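 Compound was incubated in human serum at 37 °C and followed over 24 h.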

[2] = Metabolic stability in human liver microsomes at 200 uM incubated for 24 hrs by HPLC-MS analysis; assay type: ADME, Microsome
In short: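 Compound was incubated with pooled human liver microsomes without NADPH for up to 24 h to assess NADPH-independent metabolism; mean ± SD, n = 3.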

[3] = Metabolic stability in human liver microsome assessed as half life at 200 uM in presence of NADPH incubated for 24 hrs by HPLC-MS analysis; assay type: ADME; conditions: liver microsomes
BEAS-2B [4] = test: Cytoprotective activity in human BEAS2B cells assessed as reduction in HNE-induced cell death incubated for 24 hrs by MTT assay; assay type: functional, cell-based
In short: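 BEAS-2B bronchial epithelial cells were cotreated with compound and 100 nM HNE for 24 h, and viability was read with MTT reagent.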

BEAS-2B [5] = test: Upregulation of IL-1beta in human BEAS2B cells incubated for 3 hrs by RT-qPCR analysis
Neutrophil elastase = target: T1, Neutrophil elastase (Homo sapiens, UniProt P08246); test: Inhibition of human neutrophil elastase using N-(OMe-succinyl)-Ala-Ala-Pro-Val-p-nitroanilide as substrate incubated for 15 mins followed by substrate addition and measured for every 30 sec for 30 mins by spectrophotometry
T1 sequence (P08246 whole entry): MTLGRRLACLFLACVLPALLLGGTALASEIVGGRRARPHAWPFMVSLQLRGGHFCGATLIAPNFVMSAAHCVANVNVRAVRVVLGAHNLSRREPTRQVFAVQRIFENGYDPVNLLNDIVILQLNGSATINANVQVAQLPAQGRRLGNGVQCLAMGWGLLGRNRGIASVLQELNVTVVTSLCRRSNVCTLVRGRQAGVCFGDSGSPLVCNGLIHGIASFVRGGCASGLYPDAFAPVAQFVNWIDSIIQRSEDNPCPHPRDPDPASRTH

For `C/C=C1\NC(=O)[C@@H](NC(=O)[C@H](CCC(N)=O)NC(=O)CCCCC)[C@@H](C)OC(=O)[C@H](C(C)C)NC(=O)[C@H](Cc2ccc(O)cc2)N(C)C(=O)[C@H](Cc2ccccc2)N2C(=O)[C@H](CC[C@H]2O)NC1=O` [LYNGBYASTATIN 7], the Stability [1] was “Stable”, the Stability [2] was “Stable” and the half-life at 200 µM [3] was 2 h. The EC50 (BEAS-2B [4]) was 20 nM and the Activity (BEAS-2B [5]) was “Active”.

With `C/C=C1\NC(=O)[C@@H](NC(C)=O)[C@@H](C)OC(=O)[C@H](C(C)C)NC(=O)[C@H](Cc2ccc(O)cc2)N(C)C(=O)[C@H](Cc2ccccc2)N2C(=O)[C@H](CC[C@H]2O)NC1=O` the IC50 (Neutrophil elastase) was 10000 nM.

For `C/C=C1\NC(=O)[C@@H](NC(=O)[C@H](CCC(N)=O)NC(=O)CC2CCCCC2)[C@@H](C)OC(=O)[C@H](C(C)C)NC(=O)[C@H](Cc2ccc(O)cc2)N(C)C(=O)[C@H](Cc2ccccc2)N2C(=O)[C@H](CC[C@H]2O)NC1=O`, the IC50 (Neutrophil elastase) was 103 nM, the EC50 (BEAS-2B [4]) was 91 nM and the Activity (BEAS-2B [5]) was “Active”.

In the case of `C/C=C1\NC(=O)[C@@H](NC(=O)[C@H](CCC(N)=O)NC(=O)CN2CCOCC2)[C@@H](C)OC(=O)[C@H](C(C)C)NC(=O)[C@H](Cc2ccc(O)cc2)N(C)C(=O)[C@H](Cc2ccccc2)N2C(=O)[C@H](CC[C@H]2O)NC1=O`, the IC50 (Neutrophil elastase) is reported as 197 nM, the EC50 (BEAS-2B [4]) is reported as 185 nM and the Activity (BEAS-2B [5]) is reported as “inactive”.

In the case of `C/C=C1\NC(=O)[C@@H](NC(=O)OC(C)(C)C)[C@@H](C)OC(=O)[C@H](C(C)C)NC(=O)[C@H](Cc2ccc(O)cc2)N(C)C(=O)[C@H](Cc2ccccc2)N2C(=O)[C@H](CC[C@H]2O)NC1=O`, the IC50 (Neutrophil elastase) is reported as over 10000 nM.

From ChEMBL document CHEMBL4342506 (ACS Med Chem Lett, 2020)
